# Source: PubChem
# Compounds with a hit are over-represented: about 1.9% of the library has one in this group of screens.
# HGIII-sPLA2 inh – Inhibits HGIII-sPLA2 liposome hydrolysis, primary screen | inhibition, % at 12.2 µM | QFRET BODIPY PC-A2 liposome hydrolysis, fluorescence | actives 0.56% (n = 370,000);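 active = inhibition above mean plus 3 SD of compounds lying within the high and low control bounds, cut at about 19% in these data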;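 also: 0% = median of test compound wells and 100% = no enzyme DMSO wells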
# Target sequence (Q9NZ20 whole entry, looked up): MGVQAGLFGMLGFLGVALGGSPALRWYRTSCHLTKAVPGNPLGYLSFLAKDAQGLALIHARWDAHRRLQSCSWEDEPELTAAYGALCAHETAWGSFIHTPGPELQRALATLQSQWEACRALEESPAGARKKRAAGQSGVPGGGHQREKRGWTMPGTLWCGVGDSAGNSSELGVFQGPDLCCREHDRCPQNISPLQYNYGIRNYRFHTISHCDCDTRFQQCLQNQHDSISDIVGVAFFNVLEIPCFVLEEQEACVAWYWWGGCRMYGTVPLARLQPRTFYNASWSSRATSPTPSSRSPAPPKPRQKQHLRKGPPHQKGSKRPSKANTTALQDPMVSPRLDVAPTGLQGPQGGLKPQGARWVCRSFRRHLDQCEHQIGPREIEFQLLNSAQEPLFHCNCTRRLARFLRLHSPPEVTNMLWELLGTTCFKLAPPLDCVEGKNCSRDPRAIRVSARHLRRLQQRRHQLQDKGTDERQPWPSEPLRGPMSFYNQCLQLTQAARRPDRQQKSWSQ
# Tb MetRS inh – Trypanosoma brucei MetRS inhibition | inhibition, % at 11.9 µM | actives 0.4% (n = 360,000) | purified T. brucei MetRS, ATP depletion, Kinase-Glo luminescence;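 active = inhibition above a per-plate cutoff of the control wells' mean inhibition plus 3 SD, cut at about 5.5% in these data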;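 also: 0% = DMSO wells median and 100% = median of wells with control inhibitor compound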
#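 technique = Kinase-Glo luminescence, ATP depletion format | system = purified MetRS (methionyl-tRNA synthetase) enzyme from Trypanosoma brucei | timing = 15 min preincubation, 2 h reaction, all 25 °C | evaluation = percent inhibition versus plate control medians | dosing = single dose, 11.9 µM final nominal, 0.9% final DMSO | also added = substrates ATP, L-methionine and bulk Escherichia coli tRNA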
# PLC-gamma1 inh – inhibitors of human phospholipase C gamma1; P19174; purified PLC-gamma1, fluorogenic substrate, fluorescence; inhibition, % at 12.2 µM; actives 0.84% (n = 370,000); AID 720700; in the data active = inhibition above about 9.5%
# PLCb3 inh – PLC-beta3 (human) inhibition, primary screen. Q01970. Purified PLC-beta3, fluorogenic substrate, fluorescence. inhibition, % at 12.2 µM. actives 0.18% (n = 370,000). AID 720704; in the data active = inhibition above about 11%;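 also: 0% = median of compound wells on plate and 100% = full blocker control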
# hGIII sPLA2 conf – human GIII-sPLA2 inhibition, confirmation. shares compounds with HGIII-sPLA2 inh. recombinant hGIII-sPLA2, BODIPY PC-A2 QFRET fluorescence. inhibition, % at 12.2 µM. actives 34% (n = 2,000). AID 743280;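 active = mean inhibition across triplicates above the hit cutoff set in the earlier primary screen, cut at about 19% in these data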;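 also: 0% = enzyme with DMSO and 100% = DMSO wells lacking enzyme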
# BODIPY interf – counter-screen for HGIII-sPLA2 inhibitors: 535nm fluorescence interference; shares compounds with HGIII-sPLA2 inh; BODIPY FL product fluorescence interference, QFRET; inhibition, % at 12.2 µM; actives 8.5% (n = 2,000); AID 743282;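 active = average inhibition above the solvent-only control mean plus 3 SD, cut at about 6% in these data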;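 also: 0% = DMSO with substrate plus product and 100% = DMSO with substrate alone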
# The depositor's hits bear a star; i = inactive; nt = not tested or not shown.
SMILES,HGIII-sPLA2 inh,Tb MetRS inh,PLC-gamma1 inh,PLCb3 inh,hGIII sPLA2 conf,BODIPY interf
CCCCCCCCCCOC(=O)Cn1c(COc2cccc(C)c2)[n+](C)c2ccccc21,-169,-1,5,0,nt,nt
CCOC(=O)[C@@]12CCCC3=C1N(CCC3)C(=O)[C@H]2CC(=O)N1CCSCC1,13,nt,-2,-5,nt,nt
C=CCN(C(=O)[C@@H](C)[C@@H](O)c1ccc2ccccc2c1)c1ccccc1,-7,nt,-3,-3,nt,nt
CCOC(=O)C1=C(c2ccccc2)NC(=S)NC1c1cc([N+](=O)[O-])ccc1OC (stereo not given),23*,-1,5,3,18,3
COC(=O)[C@]12C[C@H](CC(=O)N3CCOCC3)C(=O)N(Cc3ccc(Cl)cc3Cl)C1=C[C@H](C1CCCC1)O[C@@H]2C,77*,nt,8,2,-16,-23
CC(C)CNC(=O)OCc1cn(Cc2ccc(F)c(F)c2)nn1,5,nt,3,-1,nt,nt
O=C(CSCc1ccccc1Br)NNC(=S)NCc1ccco1,40*,0,3,-5,48*,8.8*
FC(F)(F)c1cnc(NNC(=S)Nc2ccccc2)c(Cl)c1,-2,1,-1,-7,nt,nt
S=c1[nH]nc(-c2ccccc2)c2ccccc12,20*,0,9,3,25*,-3
Cc1ccccc1/C=N/n1c(-c2cc(-c3ccccc3)n[nH]2)n[nH]c1=S,26*,0,-2,-11,-70,6
CN[C@H](C)C(=O)NC[C@H]1O[C@@H](n2ccc(N)nc2=O)[C@H](O)[C@@H]1O,5,-1,0,-2,nt,nt
Cc1ccc(Cn2nnc3c2-c2ccccc2S(=O)(=O)N(C(C)(C)C)C3)cc1,-10,nt,-1,1,nt,nt
Nc1ncnc2c1ncn2C1O[C@H](CO)[C@@H](O)[C@@H]1O (stereo not given in full),-2,1,-1,2,nt,nt
CN(C)c1ccc(/C=N/NC(=O)c2ccn(C)n2)cc1,20*,-1,-137,-137,7,-4
COc1c(OC(C)=O)ccc(/C=C/c2ccc3cccc(OC)c3n2)c1[N+](=O)[O-],-24,0,4,3,nt,nt
N/C(=N\NS(=O)(=O)c1ccccc1)c1ccccn1,-1,0,1,-4,nt,nt
C[C@@H]1CN([C@@H](C)CO)C(=O)CCCn2nncc2CO[C@@H]1CN(C)C(=O)Nc1ccccc1C(F)(F)F,21*,-2,-2,0,-3,-9
CC(C)(C)NC(=S)NNC(=O)c1ccncc1,23*,0,-4,-5,7,-5
COc1ccc(NC(=O)C(OC)c2ccccc2)cc1Cl (stereo not given),6,0,-3,1,nt,nt
COc1cc(NC(=O)COC(=O)CC2CC3CCC2C3)cc(OC)c1 (stereo not given),-7,0,2,-2,nt,nt
O=C1c2ccsc2SCCN1Cc1cccc(Cl)c1,-1,0,2,0,nt,nt
COc1ccccc1NC(=S)NNC(=O)c1cc(C)nn1C,19*,0,8,5,22*,-4
COc1ccc(O)c(/C=N/NC(=S)Nc2cccnc2)c1,20*,0,-334,i,27*,5
COc1ccc(NC2CCCN(Cc3cccc4cnccc34)C2)cc1 (stereo not given),20*,0,1,-4,7,-9
CC(=NNC(=S)Nc1ccccc1Cl)c1ccccn1,13,-1,-1,-1,nt,nt
SMILES,HGIII-sPLA2 inh,Tb MetRS inh,PLC-gamma1 inh,PLCb3 inh,hGIII sPLA2 conf,BODIPY interf
C=CCn1c(-c2cccn(Cc3cccc(Cl)c3)c2=O)n[nH]c1=S,8,-1,-13,-17,nt,nt
S=C(Nc1ccc(Cl)cc1)OC1CCC12CCC(c1ccccc1)CC2 (stereo not given),-1,nt,0,1,nt,nt
CCCn1cnnc1CNC(=O)[C@@H](Cc1ccccc1)NC(=O)[C@H]1O[C@@H](n2ccc(=O)[nH]c2=O)[C@H](O)[C@@H]1O,-1,nt,6,2,nt,nt
O=C(NC(=S)N(Cc1ccccc1)c1ccccn1)C1CCCCC1,24*,0,0,8,8,-4
O=C1CC(c2ccc(F)c(Br)c2)C2=C(CCCC2=O)N1 (stereo not given),-1,-1,0,-1,nt,nt
Cc1cc(C)c(S(=O)(=O)n2nc(C)c(Br)c2C)c(C)c1,19*,-1,-1,-7,3,-1
CCNC(=S)NNC(=O)c1c(Cl)c(C)nn1C,21*,0,-1,-1,9,-4
COc1ccc(NC(=O)CN2CCC(C)CC2)c([N+](=O)[O-])c1,9,0,-3,3,nt,nt
COC(=O)c1ccc(Cn2ccc3ccc(-c4ccc5ccn(C(=O)c6ccccc6C)c5c4)cc32)cc1,1,nt,-55,-72,nt,nt
CCn1c(C2CCN(S(=O)(=O)c3ccc(OC)cc3)CC2)n[nH]c1=S,21*,1,3,-1,16,-1
CCOC(=O)c1sc(SC)nc1N,-1,0,2,-3,nt,nt
Nc1ccc2c(c1)C(=O)c1cc([N+](=O)[O-])ccc1-2,29*,0,1,0,8,4
Cc1cccc(-c2cccc3c4c([nH]c23)[C@@H]2C[C@H](N(C)C(=O)NC3CCCCC3)[C@H]([C@H](C)O)C(=O)N2CC4)c1,-31,nt,-31,-44,nt,nt
O=C(CSc1ccccc1)N1CCC(Oc2cccnc2)CC1,1,nt,3,1,nt,nt
CCOc1ccc(/C=C2\NC(=S)NC2=O)cc1,24*,-1,0,-6,23*,-4
CNC(=O)CCN(Cc1ccco1)S(=O)(=O)c1ccc(OC)c(OC)c1,23*,-1,5,3,0,-7
CN(c1ccccc1)S(=O)(=O)c1ccc(NC(=S)NC(=O)c2ccccc2)cc1,10,-2,0,3,nt,nt
CCN(CC)C(=O)CNC(=S)N(CCCN1CCOCC1)Cc1cccs1,20*,0,4,0,3,-11
NC(=O)C1CCN(c2nc(-c3ccc(Br)cc3)cs2)CC1,23*,0,2,4,14,0
O=C(CSc1nc2ncccc2[nH]1)NCc1ccccc1,8,2,-1,0,nt,nt
COc1ccc(S(=O)(=O)n2c(C)nc3ccccc32)cc1C,-4,0,-8,-9,nt,nt
